These results are taken from article PMC6972567 (Journal of Clinical Pharmacology, 2019).

Structures are written as SMILES.

Series [1] in a line: Safety assessments in the cocktail study. The class given is in vivo, human.
The conditions of series [2]: cited from earlier work.
Series [3] deals with CYP3A. It is filed as in vivo, human.
For series [4], the system named is CYP3A. The following applies: cited from earlier work.
The nature of series [5]: Plasma pharmacokinetics of the CYP probe substrates and metabolites. It is filed as in vivo, human. The following applies: for t1/2 / half-life: harmonic mean ± pseudo-SD; for AUC(0-inf): AUCinf; for AUC(0-t): AUCt.
Series [6] has as its system CYP2D6. It is filed as in vivo, human. The following applies: probe with upadacitinib 30 mg once daily relative to probe alone, all subjects.
Series [7] has as its system CYP2C19. It is filed as in vivo, human. The following applies: probe with upadacitinib 30 mg once daily relative to probe alone, all subjects.
The target of series [8] is T1, CYP1A2 (Homo sapiens, UniProt P05177).
T1 sequence (P05177 1-516): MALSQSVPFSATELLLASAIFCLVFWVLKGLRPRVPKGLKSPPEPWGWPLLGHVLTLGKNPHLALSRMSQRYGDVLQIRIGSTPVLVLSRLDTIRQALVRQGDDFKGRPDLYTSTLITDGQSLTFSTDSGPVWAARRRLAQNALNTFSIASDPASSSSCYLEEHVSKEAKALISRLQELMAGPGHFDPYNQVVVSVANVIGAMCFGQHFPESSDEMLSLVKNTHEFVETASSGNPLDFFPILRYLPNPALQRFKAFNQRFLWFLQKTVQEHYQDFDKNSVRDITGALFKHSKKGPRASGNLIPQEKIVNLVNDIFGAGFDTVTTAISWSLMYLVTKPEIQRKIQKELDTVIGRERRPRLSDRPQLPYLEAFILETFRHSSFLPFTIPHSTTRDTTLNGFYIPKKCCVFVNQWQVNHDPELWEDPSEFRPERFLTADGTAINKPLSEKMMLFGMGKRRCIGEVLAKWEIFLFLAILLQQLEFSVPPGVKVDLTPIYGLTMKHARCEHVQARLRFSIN
The class given is in vivo. The following applies: probe with upadacitinib 30 mg once daily relative to probe alone, all subjects. In outline: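 Twenty subjects received single oral doses on two occasions: a caffeine 200 mg tablet with the other cocktail probes, after a 10-hour minimum fast and 4 hours before lunch. This was given first alone, then after a 5-day washout on day 12 of test compound 30 mg once daily (days 1‐15). Heparinised plasma was sampled predose through 24 h and at 36 h, with validated assay.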

The mark [9] stands for this setting: Period 1, CYP probes alone, n = 20, mean ± SD.
[10] abbreviates: Period 2, CYP probes + upadacitinib 30 mg once daily.
The mark [11] stands for this setting: Period 2, CYP probes + upadacitinib 30 mg once daily, median (range).
[12] abbreviates: Period 2, CYP probes + upadacitinib 30 mg once daily, n = 20, mean ± SD.
Where [13] appears, read: human, plasma, oral, Period 1, CYP probes alone, n = 20, mean ± SD.
The mark [14] stands for this setting: human, plasma, oral, Period 2, CYP probes + upadacitinib 30 mg once daily, n = 20, mean ± SD.
The mark [15] stands for this setting: Period 1, CYP probes alone, median (range).
The mark [16] stands for this setting: human, plasma, oral, t1/2, Period 2, CYP probes + upadacitinib 30 mg once daily.
The mark [17] stands for this setting: multiple doses of upadacitinib 30 mg once daily.
The mark [18] stands for this setting: probe with upadacitinib 30 mg once daily relative to probe alone, all subjects.

Regarding `CC[C@@H]1CN(C(=O)NCC(F)(F)F)C[C@@H]1c1cnc2cnc3[nH]ccc3n12` [Upadacitinib], the tolerability entry in series [1] (CYP probe substrates alone or after multiple doses of upadacitinib 30 mg once daily, healthy subjects) was “well tolerated”. The “adverse event assessed as possibly related to upadacitinib” value in series [1] (one subject) was “mild oropharyngeal pain”. In series [2], the “administered dose recovered as unchanged upadacitinib in feces and urine” value was “more than 60%”; the metabolizing enzymes result is reported as “metabolized by cytochrome P450 (CYP) 3A and, to a lesser extent, by CYP2D6”. The accumulation in plasma result in series [2] (multiple once-daily dosing of the extended-release formulation) is recorded as “no accumulation”. In addition, the “effect of upadacitinib on CYP3A activity / probe exposure in vivo (in words)” value in series [3] (upadacitinib 30 mg once daily, midazolam probe) was “limited effect”. Besides, in series [4] (concluded from ketoconazole and rifampin interaction), the “sensitivity as CYP3A substrate” value was “not a sensitive substrate for CYP3A”. Also, the “increase in upadacitinib AUC” value in series [4] (with ketoconazole, a strong CYP3A inhibitor) was 75%.
For `COc1ccc2c(c1)[C@]13CCCC[C@@H]1[C@H](C2)N(C)CC3` [Dextromethorphan, dextromethorphan], the t1/2 in series [5] (Period 1, CYP probes alone) amounted to 6.82 ± 4.68 h; in series [5] (setting [10]) it was 7.26 ± 5.08 h. In addition, the CL/F is listed as 4120 ± 5580 L/h in series [5] (setting [9]) and 3390 ± 4560 L/h in series [5] (setting [12]). For the same compound, the Tmax was 3.5 (2.0‐6.0) h in series [5] (setting [11]) and 3.5 h in series [5] (human, plasma, oral). Further, the AUC(0-inf) in series [5] (setting [13]) was found to be 403 ± 706 ng·h/mL; in series [5] (setting [14]) it was 328 ± 552 ng·h/mL. The AUC(0-t) in series [5] (setting [13]) turned out to be 250 ± 397 ng·h/mL; in series [5] (setting [14]), 225 ± 347 ng·h/mL. Besides, the Cmax in series [5] (human, plasma, po) was found to be 7.77 ± 10.1 ng/mL. The “AUCinf Central Value Ratio (90%CI)” value in series [6] is listed as 1.07 (0.95‐1.22). Also, in series [6], the “AUCt Central Value Ratio (90%CI)” value was 1.10 (0.97‐1.25). Besides, the “Cmax Central Value Ratio (90%CI)” value in series [6] is recorded as 1.09 (0.98‐1.21).
On to `COc1ccc2nc([S+]([O-])Cc3ncc(CO)c(OC)c3C)[nH]c2c1` (centres unmarked) [5‐Hydroxy omeprazole, 5‐hydroxy‐omeprazole], for which the t1/2 in series [5] (Period 1, CYP probes alone) was 1.36 ± 0.293 h; in series [5] (setting [10]), 1.37 ± 0.319 h. For the same compound, the Tmax in series [5] (setting [15]) and in series [5] (setting [11]) was 3.0 (2.0‐6.0) h each time. Further, the values for the AUCinf in series [5] (setting [9]) and in series [5] (setting [12]) were 1290 ± 364 ng·h/mL and 1180 ± 302 ng·h/mL, respectively. Besides, the results for the AUCt in series [5] (setting [9]) and in series [5] (setting [12]) were 1270 ± 359 ng·h/mL and 1160 ± 292 ng·h/mL, respectively. For the same compound, the highest concentration (Cmax) was found to be 435 ± 155 ng/mL in series [5] (Period 1, CYP probes alone, single oral dose, plasma, healthy subjects n = 20, mean ± SD) and 389 ± 116 ng/mL in series [5] (Period 2, CYP probes + upadacitinib 30 mg once daily, plasma, n = 20, mean ± SD). In addition, the “AUCinf Central Value Ratio (90%CI)” value in series [7] is given as 0.92 (0.86‐0.99). The “AUCt Central Value Ratio (90%CI)” value in series [7] is on record as 0.92 (0.85‐0.99).
As to `Cn1c(=O)c2c(ncn2C)n(C)c1=O` [Caffeine, caffeine], the CL/F in series [5] (setting [9]) is reported as 6.53 ± 2.99 L/h; in series [5] (setting [12]) it was 5.31 ± 2.26 L/h. Further, the Tmax in series [5] (setting [11]) was 2.0 (1.0‐4.0) h; in series [5] (human, plasma, oral), 2 h. The half-life in series [5] (human, plasma, oral, t1/2, Period 1, CYP probes alone) was 4.52 ± 1.5 h; in series [5] (setting [16]), 5.28 ± 1.5 h. Besides, the Cmax in series [5] (human, plasma, po) is 4190 ± 826 ng/mL. The “AUCinf Central Value Ratio (90%CI)” value in series [8] is recorded as 1.22 (1.15‐1.29). In addition, in series [8], the “AUCt Central Value Ratio (90%CI)” value is on record as 1.21 (1.15‐1.28). The “Cmax Central Value Ratio (90%CI)” value in series [8] was 1.13 (1.05‐1.22).
With `Cc1ncc2n1-c1ccc(Cl)cc1C(c1ccccc1F)=NC2` [Midazolam, midazolam], the t1/2 in series [5] (Period 1, CYP probes alone) is given as 4.65 ± 2.51 h. Also, the Tmax in series [5] (setting [15]) is 0.5 (0.5‐1.0) h. Further, the CL/F in series [5] (setting [9]) came to 68.1 ± 29.2 L/h. Also, the t1/2 in series [5] (setting [10]) was 4.08 ± 2.33 h. In series [5] (setting [12]), the CL/F is 90.2 ± 32.7 L/h. In addition, in series [5] (setting [14]), the AUC(0-inf) stood at 64.6 ± 30.9 ng·h/mL and the AUC(0-t) stood at 63.2 ± 29.6 ng·h/mL. The AUC(0-t) in series [5] (setting [13]) was 87.5 ± 44.5 ng·h/mL. Also, in series [5] (human, plasma, po), the Cmax stood at 32.6 ± 14.1 ng/mL. In series [3] (setting [17]), the “decrease in AUCinf” value stood at 26% and the “decrease in Cmax” value came to 26%. For the same compound, in series [3] (setting [18]), the “AUCinf Central Value Ratio (90%CI)” value is recorded as 0.74 (0.68‐0.80), the “AUCt Central Value Ratio (90%CI)” value is 0.74 (0.68‐0.80) and the “Cmax Central Value Ratio (90%CI)” value is recorded as 0.74 (0.68‐0.80). In addition, in series [3] (upadacitinib 30 mg once daily), the decrease in exposure is recorded as 26%.
On to `COc1ccc2[nH]c([S+]([O-])Cc3ncc(C)c(OC)c3C)nc2c1` (centres unmarked) [Omeprazole, omeprazole], for which the CL/F in series [5] (setting [9]) was 26.5 ± 20.5 L/h. Further, in series [5] (setting [11]), the Tmax was 3.0 (2.0‐6.0) h. Besides, the CL/F in series [5] (setting [12]) is reported as 34.9 ± 24.7 L/h. The Tmax in series [5] (human, plasma, oral) amounted to 3 h. In addition, in series [5] (setting [13]), the AUC(0-inf) worked out at 2890 ± 2870 ng·h/mL and the AUC(0-t) was 2520 ± 2750 ng·h/mL. For the same compound, in series [5] (setting [14]), the AUC(0-inf) was determined as 2080 ± 1860 ng·h/mL and the AUC(0-t) was determined as 2000 ± 1820 ng·h/mL. Moreover, the half-life in series [5] (setting [16]) is 1.14 ± 0.386 h. In series [7], the “AUCinf Central Value Ratio (90%CI)” value was 0.82 (0.72‐0.94), the “AUCt Central Value Ratio (90%CI)” value is 0.87 (0.77‐0.99) and the “Cmax Central Value Ratio (90%CI)” value was 0.87 (0.72‐1.05).
As for `CC(=O)C[C@@H](c1ccccc1)c1c(O)c2ccccc2oc1=O` [S‐warfarin], the Tmax in series [5] (setting [15]) was 2.0 (0.5‐4.0) h; in series [5] (setting [11]), 2.0 (0.5‐3.0) h. For the same compound, in series [5] (carryover after 5-day washout), the “concentrations at the start of period 2” value is < 5 % of S‐warfarin Cmax.

A word on the CL/F: it is clearance divided by bioavailability, as obtained after extravascular dosing. In general, AUC(0-inf) refers to total exposure, with the tail of the curve extrapolated. Usually AUC(0-t) stands for exposure summed from dosing to a finite time, without extrapolation to infinity. In general, Cmax refers to the peak of the concentration-time curve. Usually half-life stands for the time needed for the level to fall by half in the phase considered.
